# In ChEMBL document CHEMBL4043193, “Cytotoxic effect of sanguiin H-6 on MCF-7 and MDA-MB-231 human breast carcinoma cells” (2017):
# Calls of active or inactive are those of the source. No cut-off for these calls is given here.
# What was measured:
# MCF7 [1] = assay: Cytotoxicity against human MCF7 ER-positive cells assessed as decrease in cell viability at 5 to 100 uM after 24 hrs by EZ-Cytox assay; assay type: functional, cell-based
# MDA-MB-231 [2] = assay: Cytotoxicity against human MDA-MB-231 ER-negative cells assessed as decrease in cell viability at 5 to 100 uM after 24 hrs by EZ-Cytox assay; assay type: functional, cell-based
# MCF7 [3] = assay: Cytotoxicity against human MCF7 ER-positive cells assessed as decrease in cell viability after 24 hrs by EZ-Cytox assay; assay type: functional, cell-based
# MDA-MB-231 [4] = assay: Cytotoxicity against human MDA-MB-231 ER-negative cells assessed as decrease in cell viability after 24 hrs by EZ-Cytox assay; assay type: functional, cell-based
# MCF7 [5] = assay: Cytotoxicity against human MCF7 ER-positive cells assessed as cell viability at 100 uM after 24 hrs by EZ-Cytox assay relative to control; assay type: functional; conditions: MCF7, 24 h, read-out: Activity
# MDA-MB-231 [6] = assay: Cytotoxicity against human MDA-MB-231 ER-negative cells assessed as cell viability at 100 uM after 24 hrs by EZ-Cytox assay relative to control; assay type: functional; conditions: MDA-MB-231, 24 h, read-out: Activity
# MCF7 [7] = assay: Induction of apoptosis in human MCF7 ER-positive cells at 100 uM after 24 hrs by Annexin-V/propidium iodide staining-based cytometry relative to control; assay type: functional
# How it was run: (§1)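 Cells exposed 24 h (MCF-7 at 50 or 100; MDA-MB-231 at 25 or 50), then stained with Alexa Fluor 488 annexin V conjugate for externalized phosphatidylserine and examined by fluorescence imaging. The read-out is the percentage of annexin-V-positive cells in a total cell count.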
# MDA-MB-231 [8] = assay: Induction of apoptosis in human MDA-MB-231 ER-negative cells at 50 uM after 24 hrs by Annexin-V/propidium iodide staining-based cytometry relative to control; assay type: functional; how it was run: as §1
# MCF7 [9] = assay: Induction of apoptosis in human MCF7 ER-positive cells assessed as increase in cleaved caspase-8 levels at 50 to 100 uM after 24 hrs by Western blot analysis; assay type: functional, cell-based
# How it was run: (§2)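 Western blot of whole cells after 24 h exposure (MCF-7 at 50 or 100; MDA-MB-231 at 25 or 50). Probed for cleavage of caspase-8, -9, -3 and PARP, and for Bax and Bcl-2 expression. The Bax:Bcl-2 ratio is derived from the same blots.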
# MDA-MB-231 [10] = assay: Induction of apoptosis in human MDA-MB-231 ER-negative cells assessed as increase in cleaved caspase-8 levels at 25 to 50 uM after 24 hrs by Western blot analysis; assay type: functional, cell-based; how it was run: as §2
# MDA-MB-231 [11] = assay: Induction of apoptosis in human MDA-MB-231 ER-negative cells assessed as increase in cleaved caspase-9 levels at 25 to 50 uM after 24 hrs by Western blot analysis; assay type: functional, cell-based; how it was run: as §2
# MCF7 [12] = assay: Induction of apoptosis in human MCF7 ER-positive cells assessed as increase in cleaved caspase-3 levels at 50 to 100 uM after 24 hrs by Western blot analysis; assay type: functional, cell-based; how it was run: as §2
# MDA-MB-231 [13] = assay: Induction of apoptosis in human MDA-MB-231 ER-negative cells assessed as increase in cleaved caspase-3 levels at 25 to 50 uM after 24 hrs by Western blot analysis; assay type: functional, cell-based; how it was run: as §2
# MCF7 [14] = assay: Induction of apoptosis in human MCF7 ER-positive cells assessed as increase in PARP levels at 50 to 100 uM after 24 hrs by Western blot analysis; assay type: functional, cell-based; how it was run: as §2
# MDA-MB-231 [15] = assay: Induction of apoptosis in human MDA-MB-231 ER-negative cells assessed as increase in PARP levels at 25 to 50 uM after 24 hrs by Western blot analysis; assay type: functional, cell-based; how it was run: as §2
# MCF7 [16] = assay: Induction of apoptosis in human MCF7 ER-positive cells assessed as increase in Bax expression levels at 50 to 100 uM after 24 hrs by Western blot analysis; assay type: functional, cell-based; how it was run: as §2
# MDA-MB-231 [17] = assay: Induction of apoptosis in human MDA-MB-231 ER-negative cells assessed as decrease in Bcl-2 expression levels at 25 to 50 uM after 24 hrs by Western blot analysis; assay type: functional, cell-based; how it was run: as §2
# MCF7 [18] = assay: Induction of apoptosis in human MCF7 ER-positive cells assessed as increase in Bax to Bcl-2 ratio at 50 to 100 uM after 24 hrs by Western blot analysis
# MDA-MB-231 [19] = assay: Induction of apoptosis in human MDA-MB-231 ER-negative cells assessed as increase in Bax to Bcl-2 ratio at 25 to 50 uM after 24 hrs by Western blot analysis
smiles,measurement,setting,value
O=C(O[C@@H]1O[C@@H]2COC(=O)c3cc(O)c(O)c(O)c3-c3c(cc(O)c(O)c3O)C(=O)O[C@H]2[C@@H]2OC(=O)c3cc(O)c(O)c(O)c3-c3c(cc(O)c(O)c3O)C(=O)O[C@@H]12)c1cc(O)c(O)c(Oc2c(O)c(O)c(O)c3c2C(=O)O[C@H]2[C@@H]4OC(=O)c5cc(O)c(O)c(O)c5-c5c(cc(O)c(O)c5O)C(=O)O[C@H]4[C@@H](OC(=O)c4cc(O)c(O)c(O)c4)O[C@@H]2COC(=O)c2cc(O)c(O)c(O)c2-3)c1,Activity,MCF7 [1],Active
same,Activity,MDA-MB-231 [2],Active
same,Activity,MCF7 [3],Dose-dependent effect
same,Activity,MDA-MB-231 [4],Dose-dependent effect
same,viability at 100 µM,MCF7 [5],69%
same,viability at 100 µM,MDA-MB-231 [6],63%
same,Activity,MCF7 [7],33.7%
same,Activity,MDA-MB-231 [8],40.7%
same,Activity,MCF7 [9],Active
same,Activity,MDA-MB-231 [10],Active
same,Activity,MDA-MB-231 [11],Active
same,Activity,MCF7 [12],Active
same,Activity,MDA-MB-231 [13],Active
same,Activity,MCF7 [14],Active
same,Activity,MDA-MB-231 [15],Active
same,Activity,MCF7 [16],Active
same,Activity,MDA-MB-231 [17],Active
same,Bax/Bcl-2 ratio,MCF7 [18],Active
same,Bax/Bcl-2 ratio,MDA-MB-231 [19],Active
